# Calls of active or inactive are those of the source. The rule behind the calls is not given here.
# Tests used:
# [1] = test system: CT26; test: Antiproliferative activity against mouse CT26 cells assessed as inhibition of cell viability up to 40 uM by MTT assay; type: functional, cell-based; conditions: TDE = time-dependent effect
# Outline: (§1)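 Exponentially growing cells (2–6 × 10^3 per well) seeded in 96-well plates for 24 h, then exposed to 0, 2.5, 5, 10, 20, 40 µM for 24, 48 and 72 h. MTT (5 mg/mL stock) added 2–4 h at 37 °C; formazan dissolved in DMSO, absorbance at 570 nm. Three independent experiments.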
# [2] = test system: SW48; test: Antiproliferative activity against human SW48 cells assessed as reduction in cell viability up to 40 uM by MTT assay; type: functional, cell-based; conditions: TDE = time-dependent effect; outline: as §1
# [3] = test system: HCT-116; test: Anticlonogenic activity against human HCT116 cells assessed as reduction in colony formation up to 40 uM incubated for 24 hrs supplemented with fresh medium containing compound every 3 days for 12 days by crystal violet staining-based microscopic analysis; type: functional, cell-based
# Outline: (§2)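 Cells seeded at 400–800 per well in 6-well plates; after 24 h, treated with 0–40 μM in fresh medium (with or without compound) replaced every three days for 12 days. Colonies fixed in methanol, stained with 0.5% crystal violet for 15 min and counted by microscope; reported as surviving colonies, mean ± SD of three experiments.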
# [4] = test system: SW48; test: Anticlonogenic activity against human SW48 cells assessed as reduction in colony formation up to 40 uM incubated for 24 hrs supplemented with fresh medium containing compound every 3 days for 12 days by crystal violet staining-based microscopic analysis; type: functional, cell-based; outline: as §2
# [5] = test system: HCT-116; test: Inhibition of colony formation in human HCT116 cells assessed as reduction in size of colonies up to 40 uM incubated for 24 hrs supplemented with fresh medium containing compound every 3 days for 12 days by crystal violet staining-based microscopic analysis; type: functional, cell-based
# Outline: (§3)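 400–800 cells per well seeded in 6-well plates; after 24 h, PEC (0–40 μM) added. Medium with or without compound replaced every three days for 12 days. Colonies washed in cold PBS, fixed in methanol, stained 15 min with 0.5% crystal violet and counted under a microscope. Mean ± SD of three experiments.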
# [6] = test system: SW48; test: Inhibition of colony formation in human SW48 cells assessed as reduction in size of colonies up to 40 uM incubated for 24 hrs supplemented with fresh medium containing compound every 3 days for 12 days by crystal violet staining-based microscopic analysis; type: functional, cell-based; outline: as §3
# [7] = test system: CT26; test: Induction of apoptosis in mouse CT26 cells assessed as early apoptotic cells at 10 uM after 48 hrs by Annexin V-FITC/propidium iodide staining-based flow cytometric analysis (reference value: 2.84 %); type: functional
# Outline: (§4)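 CT26 cells seeded at 1–2 × 10^5 per well in six-well plates for 24 h, then exposed to PEC (0–40 μM) for 24 or 48 h. Cells harvested, washed twice in cold PBS, stained with Annexin V-FITC/PI and read by flow cytometry. Early apoptotic = Annexin V+ only; late apoptotic = Annexin V+/PI+. Mean ± SD of three experiments.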
# [8] = test system: CT26; test: Induction of apoptosis in mouse CT26 cells assessed as viable cells at 40 uM after 48 hrs by Annexin V-FITC/propidium iodide staining-based flow cytometric analysis (reference value: 88.9 %); type: functional; conditions: CT26, 48 h, read-out: Activity; outline: as §4
# [9] = test system: CT26; test: Induction of apoptosis in mouse CT26 cells assessed as early apoptotic cells at 40 uM after 48 hrs by Annexin V-FITC/propidium iodide staining-based flow cytometric analysis (reference value: 2.84 %); type: functional; outline: as §4
# [10] = test system: HCT-116; test: Induction of apoptosis in human HCT116 cells assessed as late apoptotic cells at 10 uM after 48 hrs by Annexin V-FITC/propidium iodide staining-based flow cytometric analysis (reference value: 3.87 %); type: functional
# Outline: (§5)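 Cells (1–2 × 10^5 per well) seeded in six-well plates 24 h, treated at 0–40 μM for 24 h or 48 h, harvested, washed twice in cold PBS, stained with Annexin V-FITC/PI and analysed by flow cytometry; early (Annexin V only) and late (Annexin V and PI) apoptotic fractions quantified; three experiments.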
# [11] = test system: HCT-116; test: Induction of apoptosis in human HCT116 cells assessed as necrotic cells at 10 uM after 48 hrs by Annexin V-FITC/propidium iodide staining-based flow cytometric analysis (reference value: 8.24 %); type: functional; outline: as §5
# [12] = test system: HCT-116; test: Induction of apoptosis in human HCT116 cells assessed as late apoptotic cells at 20 uM after 48 hrs by Annexin V-FITC/propidium iodide staining-based flow cytometric analysis (reference value: 3.87 %); type: functional; outline: as §5
# [13] = test system: HCT-116; test: Induction of apoptosis in human HCT116 cells assessed as viable cells at 40 uM after 48 hrs by Annexin V-FITC/propidium iodide staining-based flow cytometric analysis (reference value: 86.7 %); type: functional; conditions: HCT-116, 48 h, read-out: Activity; outline: as §5
# [14] = test system: HCT-116; test: Induction of apoptosis in human HCT116 cells assessed as necrotic cells at 40 uM after 48 hrs by Annexin V-FITC/propidium iodide staining-based flow cytometric analysis (reference value: 8.24 %); type: functional; outline: as §5
# [15] = test system: HCT-116; test: Induction of apoptosis in human HCT116 cells assessed as increase in cleaved caspase-3 expression after 48 hrs by Western blot analysis; type: functional, cell-based
# Outline: (§6)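 Cells treated 48 h at 0, 10, 20 and 40 μM, washed in cold PBS, lysed in RIPA; protein equalized by Lowry assay, resolved by SDS-PAGE, transferred to PVDF, blocked 1 h at 37 °C, primary antibody overnight at 4 °C, secondary 1 h, ECL detection, densitometry. β-actin loading control.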
# [16] = test system: CT26; test: Induction of apoptosis in mouse CT26 cells assessed as decrease in Bcl-2 protein expression up to 40 uM after 48 hrs by Western blot analysis; type: functional, cell-based; outline: as §6
# [17] = test system: HCT-116; test: Induction of apoptosis in human HCT116 cells assessed as decrease in Bcl-2 protein expression up to 40 uM after 48 hrs by Western blot analysis; type: functional, cell-based; outline: as §6
# [18] = test system: CT26; test: Induction of apoptosis in mouse CT26 cells assessed as increase in Bax protein expression up to 40 uM after 48 hrs by Western blot analysis; type: functional, cell-based
# Outline: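 CT26 cells exposed 48 h to PEC at 0, 10, 20 and 40 μM, washed twice in cold PBS, lysed in RIPA. Protein measured by Lowry and equalized, run on SDS-PAGE, blotted to PVDF. Blocked 1 h at 37 °C, primary antibodies (Bax, Bcl-2, pro-caspase-3, cleaved caspase-3) overnight at 4 °C, secondary 1 h, ECL detection, densitometry.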
# [19] = test system: CT26; test: Antimigratory activity against mouse CT26 cells assessed as inhibition of cell migration after 48 hrs by crystal violet staining based Boyden-chamber cell migration assay; type: functional
# Outline: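 Boyden chamber, 8 μm pores: 1 × 10^5 cells in serum-free medium above, 10% FBS medium below, compound at various concentrations in both chambers; migration 48 h. Non-migrated cells swabbed off; migrated cells fixed in methanol, stained 0.5% crystal violet 20 min, counted in six random fields under light microscope; expressed as % inhibition versus untreated.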
# [20] = target: Signal transducer and activator of transcription 3 (Homo sapiens) (UniProt P40763); test: Inhibition of STAT3 phosphorylation in human HCT116 cells after 48 hrs by Western blot analysis; type: cell-based
# Outline: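 HCT116 cells treated 48 h with PEC at 0, 10, 20 and 40 μM, lysed in RIPA. Equal protein by Lowry, SDS-PAGE, PVDF transfer. Block 1 h at 37 °C, anti-Stat3 and anti-p-Stat3 Tyr705 overnight at 4 °C, secondary 1 h, ECL. β-actin loading control; bands quantified by densitometry.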
# Chain of Signal transducer and activator of transcription 3 (Homo sapiens) (P40763 whole entry): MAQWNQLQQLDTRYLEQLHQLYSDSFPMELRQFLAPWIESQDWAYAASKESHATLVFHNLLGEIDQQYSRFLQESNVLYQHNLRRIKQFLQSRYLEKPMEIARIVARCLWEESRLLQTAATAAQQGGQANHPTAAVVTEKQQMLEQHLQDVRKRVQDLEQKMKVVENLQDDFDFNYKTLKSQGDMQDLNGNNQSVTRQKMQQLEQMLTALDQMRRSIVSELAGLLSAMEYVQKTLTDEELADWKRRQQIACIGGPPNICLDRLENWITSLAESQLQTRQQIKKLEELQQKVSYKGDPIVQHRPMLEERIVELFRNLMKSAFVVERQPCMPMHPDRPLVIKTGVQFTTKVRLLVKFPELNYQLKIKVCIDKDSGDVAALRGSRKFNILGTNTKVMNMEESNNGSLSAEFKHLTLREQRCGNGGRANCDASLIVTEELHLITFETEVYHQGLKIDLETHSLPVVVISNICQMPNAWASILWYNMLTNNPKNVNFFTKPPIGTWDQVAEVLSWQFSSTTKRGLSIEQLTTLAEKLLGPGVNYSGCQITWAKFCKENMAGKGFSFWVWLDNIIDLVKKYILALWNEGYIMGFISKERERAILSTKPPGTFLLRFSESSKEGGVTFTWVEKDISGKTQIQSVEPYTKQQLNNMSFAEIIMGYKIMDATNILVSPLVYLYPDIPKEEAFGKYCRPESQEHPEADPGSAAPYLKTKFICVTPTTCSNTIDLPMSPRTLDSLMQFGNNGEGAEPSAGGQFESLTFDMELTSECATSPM
compound,measurement,setting,value
COc1ccc(-c2cc(=O)c3c(O)c(OC)c(O)cc3o2)cc1 [PECTOLINARIGENIN],inhibition,[1],Tde
same,inhibition,[2],Tde
same,inhibition,[3],Active
same,inhibition,[4],Active
same,inhibition,[5],Active
same,inhibition,[6],Active
same,Activity,[7],3.57%
same,viability at 40 µM,[8],67.3%
same,Activity,[9],16.2%
same,Activity,[10],5.81%
same,Activity,[11],3.98%
same,Activity,[12],7.36%
same,viability at 40 µM,[13],73.7%
same,Activity,[14],7.17%
same,Activity,[15],Dose-dependent effect
same,Activity,[16],Active
same,Activity,[17],Active
same,Activity,[18],Active
same,inhibition,[19],Dose-dependent effect
same,inhibition,[20],Dose-dependent effect

# — ChEMBL document CHEMBL4304819, “Natural product pectolinarigenin exhibits potent anti-metastatic activity in colorectal carcinoma cells in vitro and in vivo” (2019)
